Measured values taken from ChEMBL document CHEMBL1275406, “Comparison of the antimicrobial effects of chlorine, silver ion, and tobramycin on biofilm” (2008).
The source made the active and inactive calls. The calls are words filed in the database; no cut-off is given here.

Assays:
Pseudomonas aeruginosa [1] = experiment: Ratio of antimicrobial activity against Pseudomonas aeruginosa PAO1 grown as biofilm assessed as concentration and time required inactivate 2 log bacterial cells to antimicrobial activity against Pseudomonas aeruginosa PAO1 grown as planktonic cells assessed as concentration and time required inactivate 2 log bacterial cells; format: functional
Summary of the method: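 Ratio computed as biofilm CT over planktonic CT for 2-log inactivation of PAO1. Biofilm values come from coupons exposed to 10 mg/liter agent. Planktonic values come from 10^6 CFU/ml suspensions exposed to 1 or 10 mg/liter. Both were measured by plate count.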

Pseudomonas aeruginosa [2] = experiment: Antimicrobial activity against Pseudomonas aeruginosa PAO1 grown as biofilms; format: functional, organism-based
Summary of the method: (§1)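 PAO1 biofilm grown 24 h batch then 24 h continuous flow on coupons, exposed to 10 mg/liter agent unstirred. Biofilm dislodged by sonication/vortexing, plate counted after 24 h at 37°C in triplicate. Log10 reduction plotted against concentration × contact time; CT for 2-log inactivation taken by extrapolating the curve. Experiments repeated 2–3 times.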

Pseudomonas aeruginosa [3] = experiment: Antimicrobial activity against Pseudomonas aeruginosa PAO1 assessed as log reduction in bacterial count at 10 mg/L after 50 mins by CTC staining; format: functional
Summary of the method: (§2)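 P. aeruginosa PAO1 biofilm grown on reactor coupons (24 h batch in 1/100-strength TSB, room temp, 100 rpm, then 24 h continuous flow in 1/300-strength TSB). Coupons rinsed and soaked unstirred in 10 mg/liter agent. Biofilm removed by sonication/vortexing in PBS. Counts by plate count (24 h, 37°C), CTC (1.6 μg/ml) or Syto9/propidium iodide stain on filtered cells, each normalized to DAPI total and to untreated biofilm; log10 reduction.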

Pseudomonas aeruginosa [4] = experiment: Antimicrobial activity against Pseudomonas aeruginosa PAO1 assessed as log reduction in bacterial count at 10 mg/L after 50 mins by BacLight Live/Dead staining; format: functional; summary of the method: as §2
Pseudomonas aeruginosa [5] = experiment: Antimicrobial activity against Pseudomonas aeruginosa PAO1 assessed as log reduction in bacterial count at 10 mg/L after 50 mins by plate count method; format: functional; summary of the method: as §2
Pseudomonas aeruginosa [6] = experiment: Antimicrobial activity against Pseudomonas aeruginosa PAO1 grown as planktonic cells assessed as concentration and time required inactivate 1 log bacterial cells; format: functional
Summary of the method: (§3)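 Washed overnight PAO1 cultures at 10^6 CFU/ml in 50 ml, exposed to agent at 1 or 10 mg/liter (data averaged) in capped flasks with slow magnetic stirring. Survival by plate count only. Log10 reduction plotted against CT (mg·min/liter); CT90 or 2-log CT read or extrapolated from the curve.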

Pseudomonas aeruginosa [7] = experiment: Antimicrobial activity against Pseudomonas aeruginosa PAO1 grown as biofilm assessed as membrane integrity by BacLight Live/Dead staining; format: functional
Summary of the method: (§4)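 P. aeruginosa PAO1 reactor-grown biofilm coupons soaked in 10 mg/liter agent without stirring. Coupons stained 1 h in the dark with BacLight Syto9/propidium iodide or CTC (1.6 μg/ml, 37°C) plus DAPI (10 μg/ml), then imaged by confocal microscopy. Ratios are read at the point where plate-count culturability fell to 60%, normalized to untreated biofilm.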

Pseudomonas aeruginosa [8] = experiment: Antimicrobial activity against Pseudomonas aeruginosa PAO1 grown as planktonic cells assessed as concentration and time required inactivate 2 log bacterial cells; format: functional; summary of the method: as §3
Pseudomonas aeruginosa [9] = experiment: Antimicrobial activity against Pseudomonas aeruginosa PAO1 grown as biofilm assessed as concentration and time required inactivate 2 log bacterial cells; format: functional; summary of the method: as §1
Pseudomonas aeruginosa [10] = experiment: Antimicrobial activity against Pseudomonas aeruginosa PAO1 grown as biofilm assessed as respiratory activity by CTC-DAPI staining; format: functional, organism-based; summary of the method: as §4

What does the source list for `NC[C@H]1O[C@H](O[C@H]2[C@H](O)[C@@H](O[C@H]3O[C@H](CO)[C@@H](O)[C@H](N)[C@H]3O)[C@H](N)C[C@@H]2N)[C@H](N)C[C@@H]1O` [TOBRAMYCIN]?
Ratio (Pseudomonas aeruginosa [1]): 33; Activity (Pseudomonas aeruginosa [2]): Active; FC (Pseudomonas aeruginosa [3]): 0.9; FC (Pseudomonas aeruginosa [4]): 0.2; FC (Pseudomonas aeruginosa [5]): 1.5; Activity (Pseudomonas aeruginosa [6]): 20 mg·min/L; Activity (Pseudomonas aeruginosa [7]): 70%; Activity (Pseudomonas aeruginosa [8]): 30 mg·min/L; Activity (Pseudomonas aeruginosa [9]): 1000 mg·min/L; Activity (Pseudomonas aeruginosa [10]): Active
